High-throughput results: PubChem BioAssay, The Scripps Research Institute Molecular Screening Center
M1 antag = antagonists of human M1 muscarinic receptor | inhibition, % at 3 µM | AID 588852 | 1.3% of 360,000 active | CHO-K1 hM1, Fluo-8 calcium fluorescence, ACh EC80 antagonist | P11229;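 active = percent inhibition above its own plate's cutoff, namely the mean of that plate's compound wells plus 3 SD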;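 also: peak over basal fluorescence ratio during 140 s after agonist addition; 0% = ACh EC80 plus DMSO and 100% = DMSO alone without agonist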
CHRM5 antagonist = antagonists of human muscarinic M5 receptor (CHRM5); P08912; CHO-hM5 cells, Fluo-8 calcium fluorescence, ACh EC80; inhibition, % at 3 µM; 0.59% of 360,000 active; AID 624040;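 active = inhibition above a per-plate cutoff, the mean of that plate's test compounds plus 3 SD, cut at about 27% in these data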;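 also: 0% = acetylcholine EC80 with DMSO and 100% = DMSO without agonist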
Target sequence (P08912 whole entry, looked up): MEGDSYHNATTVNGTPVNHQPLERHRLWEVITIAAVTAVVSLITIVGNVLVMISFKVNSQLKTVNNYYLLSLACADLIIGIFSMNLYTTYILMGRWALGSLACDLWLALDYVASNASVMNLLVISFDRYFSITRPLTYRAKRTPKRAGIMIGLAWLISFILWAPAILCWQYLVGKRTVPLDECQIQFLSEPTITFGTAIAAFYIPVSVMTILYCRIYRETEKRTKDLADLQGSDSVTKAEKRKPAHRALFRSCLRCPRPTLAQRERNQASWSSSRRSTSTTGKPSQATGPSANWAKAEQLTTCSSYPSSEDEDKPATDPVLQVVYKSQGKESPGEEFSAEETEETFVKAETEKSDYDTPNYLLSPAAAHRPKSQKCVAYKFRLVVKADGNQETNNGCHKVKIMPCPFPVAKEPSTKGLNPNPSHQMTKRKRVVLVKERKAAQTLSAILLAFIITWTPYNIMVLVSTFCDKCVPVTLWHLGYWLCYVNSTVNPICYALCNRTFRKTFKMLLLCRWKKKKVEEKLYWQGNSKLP
CHRM5 agonist = agonists of human muscarinic M5 receptor (CHRM5) | P08912 | CHO-K1 hM5 cells, Fluo-8 calcium fluorescence; 0% DMSO wells, 100% maximal acetylcholine response | activation, % at 3 µM | 0.19% of 360,000 active | AID 624037;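 active = activation above the run's mean over test compounds plus 3 SD, cut at about 23% in these data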;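 also: signal is peak over basal fluorescence ratio across the kinetic read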
M1 ag = agonists of human M1 muscarinic receptor; CHO-K1 hM1, Fluo-8 calcium fluorescence, agonist mode; 0% DMSO, 100% acetylcholine EC100; 0.33% of 360,000 active; P11229; activation, % at 3 µM;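 active = activation above the run's mean compound activation plus 3 SD, cut at about 16% in these data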;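 also: peak over basal fluorescence ratio within a 140 s kinetic read after compound addition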
CHRM5 PAM = potentiates acetylcholine response at human M5 receptor; CHO-K1 hM5, Fluo-8 calcium, ACh EC20 PAM; 0% = ACh EC20, 100% = ACh EC100; AID 624038; P08912; 0.3% of 360,000 active; activation, % at 3 µM;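 active = activation above the run cutoff, the mean activation of all test compounds plus 3 SD, cut at about 18% in these data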
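Measured by: Fluo-8 calcium fluorescence; material: human M5 receptor in CHO-K1 cells; schedule: Post-acetylcholine fluorescence recording 140 s; benchmarks: low control EC20 acetylcholine (0%), high control EC100 acetylcholine (100%); read-out: Max/basal fluorescence ratio as % of EC20–EC100 ACh window; compound: single dose, 3 µM nominal final test concentration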
M1 PAM = positive allosteric modulators of human M1 muscarinic receptor; 0.088% of 360,000 active; P11229; CHO-K1 hM1, Fluo-8 calcium fluorescence, ACh EC20; 0% = ACh EC20, 100% = maximal ACh; activation, % at 3 µM; in the data active = activation above about 19%, passing the limit was not always enough
An asterisk follows results filed as active. Rows were chosen to be rich in hits. Some 2.2% of all compounds tested hit in one or more screens of this group.

`CCOC(=O)c1cc(=O)c2ccc(OCC(=O)Nc3ccccc3)cc2o1` gave M1 antag 4, CHRM5 antagonist 4, CHRM5 agonist 5, M1 ag 1, CHRM5 PAM -5 and M1 PAM -1.
`CCCCNC(=S)Nc1ccc(C(F)(F)F)cc1` gave M1 antag 29, CHRM5 antagonist 34*, CHRM5 agonist 0, M1 ag 1, CHRM5 PAM -28 and M1 PAM -13.
For Nc1nc(CN2CCC(Cc3ccccc3)CC2)nc(Nc2ccccc2)n1 the results were M1 antag 31*, CHRM5 antagonist 7, CHRM5 agonist -5, M1 ag -5, CHRM5 PAM -15 and M1 PAM -15.
`CC1CCN(CCOc2cccc(Br)c2)CC1` gave M1 antag 9, CHRM5 antagonist -6, CHRM5 agonist -5, M1 ag -9, CHRM5 PAM 5 and M1 PAM -5.
For O=C(O)c1ccc(NC(=O)C2C3CCC(O3)C2C(=O)O)cc1 (configuration not stated) the results were M1 antag -22, CHRM5 antagonist 6, CHRM5 agonist 1, M1 ag -2, CHRM5 PAM -7 and M1 PAM 7.
Screening CCOC(=O)c1cccc(NS(=O)(=O)c2cnc[nH]2)c1 returned M1 antag -10, CHRM5 antagonist -2, CHRM5 agonist -2, M1 ag -2, CHRM5 PAM 2 and M1 PAM -6.
COc1ccc(N=C2C(=O)N3c4c(cccc42)C(C)=CC3(C)C)cc1 was read as M1 antag -7, CHRM5 antagonist -1, CHRM5 agonist 29*, M1 ag 3, CHRM5 PAM -6 and M1 PAM 11.
Screening Fc1ccc(NC(=S)NC2CC3CCCC(C2)N3Cc2cccs2)cc1 (configuration not stated) returned M1 antag 16, CHRM5 antagonist 32*, CHRM5 agonist -6, M1 ag -13, CHRM5 PAM -14 and M1 PAM -21.
CC(=O)c1cccc(S(=O)(=O)N2CCCC(c3nc4c(nnn4Cc4cccc(Cl)c4)c(=O)[nH]3)C2)c1 (configuration not stated) was read as M1 antag -9, CHRM5 antagonist 1, CHRM5 agonist -4, M1 ag -9, CHRM5 PAM -1 and M1 PAM 12.
For Cc1ccc2nc3n(c(=O)c2c1)CCCCC3 the results were M1 antag 19*, CHRM5 antagonist -15, CHRM5 agonist -11, M1 ag -8, CHRM5 PAM 8 and M1 PAM -19.
For O=C(C[N+]1(CC#Cc2ccccc2)CCCCC1)c1ccccc1 the results were M1 antag 44*, CHRM5 antagonist 5, CHRM5 agonist -15, M1 ag -6, CHRM5 PAM -13 and M1 PAM -16.
`COCOc1cccc(CN2CCC(C)(Oc3ccc(C(C)=O)cc3)C2)c1` (configuration not stated) gave M1 antag 29*, CHRM5 antagonist -15, CHRM5 agonist -3, M1 ag -9, CHRM5 PAM 7 and M1 PAM -10.
`O=C(Nc1ccc2c(c1)OCCO2)c1c(Cl)cccc1Cl` gave M1 antag 32*, CHRM5 antagonist 11, CHRM5 agonist -2, M1 ag -5, CHRM5 PAM -6 and M1 PAM -17.
COC(=O)c1c(SCc2ccc(C#N)cc2)nc(=O)[nH]c1C was read as M1 antag 3, CHRM5 antagonist -6, CHRM5 agonist 0, M1 ag -4, CHRM5 PAM -5 and M1 PAM -4.
NCCCCCc1nnc(SCc2ccccc2Cl)o1 was read as M1 antag 14, CHRM5 antagonist 28*, CHRM5 agonist -8, M1 ag -5, CHRM5 PAM -18 and M1 PAM -6.
For CC(C)Cc1nc2oc3c(Cl)ncnc3c2c2c1CCCC2 the results were M1 antag 1, CHRM5 antagonist 3, CHRM5 agonist 2, M1 ag -4, CHRM5 PAM 3 and M1 PAM 3.
`CC(=O)c1cccc(NC(=O)CN(C)Cc2ccc(OC(F)F)cc2)c1` gave M1 antag -1, CHRM5 antagonist 10, CHRM5 agonist -1, M1 ag -3, CHRM5 PAM -7 and M1 PAM 3.
For CCC1CCCCN1CCCNC(=O)C1CCC(CNS(=O)(=O)c2c(C)cc(C)cc2C)CC1 (configuration not stated) the results were M1 antag 63*, CHRM5 antagonist 6, CHRM5 agonist -9, M1 ag -6, CHRM5 PAM 6 and M1 PAM -21.
For O=C(CCc1nc(-c2ccc(Cl)cc2)no1)NC1CCCCC1 the results were M1 antag 1, CHRM5 antagonist -5, CHRM5 agonist 0, M1 ag 1, CHRM5 PAM 1 and M1 PAM -2.
Screening CSc1nsc(SC)c1C(=O)NC(=O)Nc1cccnc1 returned M1 antag -10, CHRM5 antagonist -11, CHRM5 agonist 4, M1 ag 1, CHRM5 PAM 22* and M1 PAM 7.
For O=C1C2C3C=CC(C3)C2C(=O)N1c1ccc(N2CCN(c3ccccn3)CC2)c([N+](=O)[O-])c1 (configuration not stated) the results were M1 antag 39*, CHRM5 antagonist 24, CHRM5 agonist 10, M1 ag 1, CHRM5 PAM -32 and M1 PAM -17.
For O=C1/C(=C/c2ccc(O)c([N+](=O)[O-])c2)SC(=S)N1Cc1ccccc1 the results were M1 antag 5, CHRM5 antagonist -2, CHRM5 agonist -1, M1 ag -3, CHRM5 PAM 4 and M1 PAM 10.
Screening CC(O)CNCc1ccc(Cl)cc1Cl (configuration not stated) returned M1 antag -2, CHRM5 antagonist 3, CHRM5 agonist -3, M1 ag -6, CHRM5 PAM -4 and M1 PAM 6.
Screening Cc1ccc2c(c1)[C@H]1[C@H](CO2)[C@H](c2ccccc2)[C@]2(C)C(=O)Nc3ccc(F)cc3C(=O)N12 returned M1 antag 66*, CHRM5 antagonist 11, CHRM5 agonist -3, M1 ag -5, CHRM5 PAM -14 and M1 PAM -30.
Screening NC(=O)c1c(NC(=O)CN2CCOCC2)sc2c1CCC2 returned M1 antag -50, CHRM5 antagonist 6, CHRM5 agonist 1, M1 ag 18*, CHRM5 PAM 3 and M1 PAM 25*.
COc1ccc(OC)c(-c2cc(C(F)(F)F)c3c(n2)sc2c(O)cc(=O)[nH]c23)c1 was read as M1 antag -1, CHRM5 antagonist 2, CHRM5 agonist 1, M1 ag -2, CHRM5 PAM 0 and M1 PAM 1.
Screening Cc1ccc(C(=O)NNC(=O)c2csc(N3CCOCC3)n2)s1 returned M1 antag -7, CHRM5 antagonist 2, CHRM5 agonist 2, M1 ag -2, CHRM5 PAM -1 and M1 PAM 9.
